# Results: ChEMBL document CHEMBL3822448, “The chemical synthesis and preliminary biological studies of phosphodiester and phosphorothioate analogues of 2-methoxy-lysophosphatidylethanolamine” (2016)
# Active and inactive are the calls of the source. The calls are words filed in the database; no cut-off is given here.
# Legend:
# [1] = (§1) Cytotoxicity against human PC3 cells assessed as reduction in cell viability at 50 uM after 48 hrs by resazurin-based prestoblue assay; type: functional, PC-3
# Method in brief: (§2)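 PC3 human prostate cancer cells (express LPA1 receptor) seeded at 5,000/well, cultured 24 and 48 h, then treated with LPE analogues at 5, 10, 25 or 50 μM for 24 or 48 h. Viability read with resazurin-based PrestoBlue reagent and expressed as % of untreated control (100%). Means ± SD of at least three independent experiments; P < 0.05 versus control.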
# PC-3 [2] = test: Cytotoxicity against human PC3 cells assessed as reduction in cell viability at 5 uM after 24 to 48 hrs by resazurin-based prestoblue assay; type: functional; method in brief: as §2
# PC-3 [3] = test: Cytotoxicity against human PC3 cells assessed as reduction in cell viability at 10 uM after 24 to 48 hrs by resazurin-based prestoblue assay; type: functional; method in brief: as §2
# [4] = (§3) Cytotoxicity against human PC3 cells assessed as reduction in cell viability at 25 uM after 48 hrs by resazurin-based prestoblue assay; type: functional, PC-3; method in brief: as §2
# PC-3 [5] = test: as §1; type: functional; method in brief: as §2
# PC-3 [6] = test: (§4) Cytotoxicity against human PC3 cells assessed as reduction in cell viability at 10 uM after 48 hrs by resazurin-based prestoblue assay; type: functional; method in brief: as §2
# PC-3 [7] = test: as §3; type: functional; method in brief: as §2
# PC-3 [8] = test: Cytotoxicity against human PC3 cells assessed as reduction in cell viability at 50 uM after 24 to 48 hrs by resazurin-based prestoblue assay; type: functional; method in brief: as §2
# [9] = as §4; type: functional, PC-3; method in brief: as §2
# [10] = Cytotoxicity against human PC3 cells assessed as reduction in cell viability at 10 uM after 24 hrs by resazurin-based prestoblue assay; type: functional, PC-3; method in brief: as §2
Structure (SMILES),Activity [1],Activity (PC-3 [2]),Activity (PC-3 [3]),Activity [4],Activity (PC-3 [5]),Activity (PC-3 [6]),Activity (PC-3 [7]),Activity (PC-3 [8]),Activity [9],Activity [10]
CCCCCCCCCCCCCCCC(=O)OCC(COP(=O)(S)OCCN)OC (configuration not stated),70%,inactive,inactive,79.1%,,,,,,
CCCCCCCCCCCCCC(=O)OCC(COP(=O)(S)OCCN)OC (mixture of isomers),43.8%,inactive,inactive,59.8%,,,,,,
CCCCCCCC/C=C\CCCCCCCC(=O)OCC(COP(=O)(O)OCCN)OC (mixture of isomers),,inactive,inactive,,Active,Active,Active,,,
CCCCCCCC/C=C\CCCCCCCC(=O)OCC(COP(=O)(S)OCCN)OC (mixture of isomers),,inactive,inactive,,,,,inactive,,
CCCCCCCCCCCCCCCCCC(=O)OCC(COP(=O)(S)OCCN)OC (mixture of isomers),,inactive,inactive,,,,,inactive,,
CCCCCCCCCCCCCCCC(=O)OCC(COP(=O)(O)OCCN)OC (racemic),24.9%,inactive,,49.5%,,,,,78.8%,
CCCCCCCCCCCCCC(=O)OCC(COP(=O)(O)OCCN)OC (racemic),6.3%,,,22.7%,,,,,59.8%,68.2%
CCCCCCCCCCCCCCCCCC(=O)OCC(COP(=O)(O)OCCN)OC (racemic),,inactive,inactive,,Active,Active,Active,,,
